Laboratory results as given in ChEMBL document CHEMBL2150886, “Synthesis of [3β-acetoxy-urs-12-en-28-oyl]-1-monoglyceride and investigation on its anti tumor effects against BGC-823” (Bioorg Med Chem, 2011).
Active and inactive are the calls of the source. The rule behind the calls is not given here.

How the values were obtained:
[1] = system: BGC-823; assay: Induction of apoptosis in human BGC823 cells assessed as increase in caspase 3 activity at 20 uM incubated for 48 hrs relative to untreated control; type: functional
How it was run: (§1)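 BGC-823 cells were exposed to 0, 10 or 20 µM for 48 h, detached with trypsin/EDTA and washed in cold PBS. About 10⁶ cells were lysed, and the lysate was incubated 1 h with Ac-DEVD-pNA, with cleavage read at 405 nm. Activity was normalised to Bradford protein and expressed relative to the untreated control. Mean ± SD of three independent experiments.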

[2] = system: Mus musculus; assay: Toxicity in human BGC823 cells xenografted nude mouse assessed as body weight changes at 30 mg/kg, iv treated 5 times on day 1, 4, 7, 10, 13 and day 16 post tumor implant (reference value: 20.12 +/- 1.52 grams); type: organism-based, BGC-823; design: dose 30 mg/kg, route intravenous; settings: in vivo
How it was run: (§2)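 Nude mice (male, 5 weeks, 18–22 g) carried subcutaneous BGC-823 xenografts from 1 × 10⁷ cells. Dosing started at about 200 mm³ tumour volume, with eight mice per group. Each dose was 0.2 mL given iv; the saline control received 0.9% saline. Body weight was recorded on days 1, 4, 7, 10, 13 and 16 of treatment and reported as mean ± SD, n = 8.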

[3] = system: BGC-823; assay: Induction of apoptosis in human BGC823 cells assessed as necrotic damaged cell population at 40 uM by annexinV/propidium iodide staining (reference value: 0.5%; type: functional
[4] = system: BGC-823; assay: Cell cycle arrest in human BGC823 cells assessed as accumulation of cells at subG0/G1 phase at 20 uM incubated for 72 hrs by propidium iodide staining based flow cytometry (Rvb= 0.66%); type: functional
How it was run: (§3)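 BGC-823 cells were exposed to 20 µM for 24, 48 or 72 h, or to 10, 20 or 40 µM for 48 h. About 10⁶ cells were harvested and stained with propidium iodide using a cell cycle kit, then analysed by flow cytometry. Percentages were read for sub-G0/G1, G0/G1, S and G2/M. Each experiment was run at least three times; mean ± SD.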

[5] = system: BGC-823; assay: Antitumor activity against human BGC823 cells xenografted in nude mouse assessed as reduction in tumor volume at 30 mg/kg, iv dosed 5 times; type: functional; design: scale not given: the % may be the effect or the level left
How it was run: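 Male nude mice (5 weeks, 18–22 g) inoculated subcutaneously with 1 × 10⁷ BGC-823 cells. At about 200 mm³ tumours, animals were randomised into four groups of eight. Each received 0.2 mL iv by tail vein; controls got 0.9% saline. Tumour volume was measured daily as 0.5 × length × width²; tumours were weighed at the end. Values are mean ± SD, n = 8.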

[6] = system: BGC-823; assay: Cell cycle arrest in human BGC823 cells assessed as accumulation of cells at subG0/G1 phase at 20 uM incubated for 48 hrs by propidium iodide staining based flow cytometry (Rvb= 0.66%); type: functional; how it was run: as §3
[7] = system: Mus musculus; assay: Toxicity in human BGC823 cells xenografted nude mouse assessed as body weight changes at 6 mg/kg, iv treated 5 times on day 1, 4, 7, 10 and day 13 post tumor implant (reference value: 20.21 +/- 1.83 grams); type: organism-based, BGC-823; design: dose 6 mg/kg, route intravenous; settings: in vivo; how it was run: as §2
[8] = system: BGC-823; assay: Reduction in BCL-2 protein expression in human BGC823 cells at 1o to 40 uM incubated for 48 hrs by Western blotting; type: functional, cell-based
How it was run: (§4)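 BGC-823 cells were treated with 10, 20 or 40 µM for 48 h, detached with trypsin/EDTA, and more than 10⁶ cells were lysed. Protein was quantified by Bradford, and 150–200 µg per lane was run on 12.5% SDS-PAGE and transferred to PVDF. Antibodies: Survivin 1:1000, Bcl-2 1:200, β-actin 1:1000; HRP secondary 1 h; ECL detection. Expression was quantified relative to control.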

[9] = system: BGC-823; assay: Induction of apoptosis in human BGC823 cells assessed as viable cell population at 10 uM by annexinV/propidium iodide staining (reference value: 95.5%); type: functional
[10] = system: BGC-823; assay: Induction of cell shrinkage in human BGC823 cells at 30 uM incubated for 48 hrs by MTT assay; type: functional, cell-based
[11] = system: HepG2; assay: Cytotoxicity against human HepG2 cells incubated for 48 hrs by MTT assay; type: functional, cell-based; settings: HepG2, 48 h
How it was run: (§5)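 Cells were grown in RPMI-1640 with 10% heat-inactivated FCS at 37 °C under 5% CO₂, seeded at 5 × 10³ per well and left 24 h. Compounds in DMSO were diluted in medium to 0.5% final DMSO; controls received 0.5% DMSO. Exposure was 24–72 h, followed by MTT for 4 h, formazan dissolved in DMSO, and A570. Six wells per sample; IC₅₀ taken at 50% inhibition; ≥3 repeats.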

[12] = system: BGC-823; assay: Induction of apoptosis in human BGC823 cells assessed as late apoptotic cell population at 10 uM by annexinV/propidium iodide staining (reference value: 2.1%); type: functional
[13] = system: Mus musculus; assay: Toxicity in human BGC823 cells xenografted nude mouse assessed as body weight changes at 30 mg/kg, iv treated 3 times on day 1, day 4 and day 7 post tumor implant (reference value: 20.79 +/- 1.29 grams); type: organism-based, BGC-823; design: dose 30 mg/kg, route intravenous; settings: in vivo; how it was run: as §2
[14] = system: HT-29; assay: Cytotoxicity against human HT-29 cells incubated for 48 hrs by MTT assay; type: functional, cell-based; settings: HT-29, 48 h; how it was run: as §5
[15] = system: Mus musculus; assay: Toxicity in human BGC823 cells xenografted nude mouse assessed as body weight changes at 6 mg/kg, iv treated 3 times on day 1, day 4 and day 7 post tumor implant (reference value: 20.79 +/- 1.29 grams); type: organism-based, BGC-823; design: dose 6 mg/kg, route intravenous; settings: in vivo; how it was run: as §2
[16] = system: BGC-823; assay: Reduction in survivin protein expression in human BGC823 cells incubated for 48 hrs by Western blotting; type: functional, cell-based; how it was run: as §4
[17] = system: BGC-823; assay: Induction of apoptosis in human BGC823 cells assessed as increase in caspase 3 activity at 10 to 20 uM incubated for 48 hrs; type: functional, cell-based; how it was run: as §1
[18] = system: BGC-823; assay: Induction of apoptosis in human BGC823 cells assessed as late apoptotic cell population at 30 uM by annexinV/propidium iodide staining (reference value: 2.1%); type: functional
[19] = system: BGC-823; assay: Induction of apoptosis in human BGC823 cells assessed as increase in caspase 3 activity at 10 uM incubated for 48 hrs relative to untreated control; type: functional; how it was run: as §1
[20] = system: BGC-823; assay: Induction of apoptosis in human BGC823 cells assessed as late apoptotic cell population at 20 uM by annexinV/propidium iodide staining (reference value: 2.1%); type: functional
[21] = system: BGC-823; assay: Cell cycle arrest in human BGC823 cells assessed as accumulation of cells at subG0/G1 phase at 40 uM incubated by propidium iodide staining based flow cytometry (Rvb= 0.66%); type: functional; settings: TDE = time-dependent effect; how it was run: as §3
[22] = system: Mus musculus; assay: Toxicity in human BGC823 cells xenografted nude mouse assessed as body weight changes at 6 mg/kg, iv treated […] on day 1, 4, 7, 10, 13 and day 16 post tumor implant (reference value: 20.12 +/- 1.52 grams); type: organism-based, BGC-823; design: dose 6 mg/kg, route intravenous; settings: in vivo
[23] = system: BGC-823; assay: Induction of apoptosis in human BGC823 cells assessed as viable cell population at 40 uM by annexinV/propidium iodide staining (reference value: 95.5%); type: functional

For CC(=O)O[C@H]1CC[C@]2(C)[C@H]3CC=C4[C@@H]5[C@@H](C)[C@H](C)CC[C@]5(C(=O)OCC(O)CO)CC[C@@]4(C)[C@]3(C)CC[C@H]2C1(C)C (stereo partly drawn), the “fold change (FC)” value [1] was 3.65, the Activity [2] was 19.57 g and the Activity [3] was 2.3%. It also gave an Activity [4] of 13.63%, an Activity [5] of 41.9% and an Activity [6] of 7.91%. For the same compound, the Activity [7] was 20.07 g, the Activity [8] was “Active” and the Activity [9] was 92.7%. For the same compound, the Activity [10] was “Active”, the IC50 [11] was 27.5 µM and the Activity [12] was 2.6%. The Activity [13] was 19.29 g, the IC50 [14] was 18.4 µM and the Activity [15] was 20.13 g. For the same compound, the Activity [16] was “Dose-dependent effect”, the Activity [17] was “Active” and the Activity [18] was 29%. The “fold change (FC)” value [19] was 2.54, the Activity [20] was 2.3% and the Activity [21] was “tde”. It also gave an Activity [22] of 20.09 g and an Activity [23] of 2%.
